The test system of the assay is Mycobacterium tuberculosis. The assay can be described thus: Antituberculosis activity against multidrug-resistant Mycobacterium tuberculosis isolate Spec. 192 by twofold serial dilution method. Format: functional. A digest of the protocol: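 Classical two-fold test-tube serial dilution in Youmans' modified Proskauer–Beck liquid medium with 10% bovine serum. Inocula from 14-day cultures. Compounds in ethylene glycol, 10 mg/mL stock, geometric dilutions in medium; 3.1, 6.2, 12.5, 25, 50 and 100 µg/mL evaluated. Incubation at 37 °C. MIC = lowest concentration inhibiting growth relative to a compound-free tube. INH, PZA and RMP served as reference drugs.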

≈ marks a conversion by molar mass, not a printed value.

In turn, `CNC(=S)NNC(=O)CCC1CCCCC1` displayed an MIC of 100 µg/mL (≈ 411 µM).

Compound `CO[C@H]1/C=C/O[C@@]2(C)Oc3c(C)c(O)c4c(O)c(c(/C=N/N5CCN(C)CC5)c(O)c4c3C2=O)NC(=O)/C(C)=C\C=C\[C@H](C)[C@H](O)[C@@H](C)[C@@H](O)[C@@H](C)[C@H](OC(C)=O)[C@@H]1C` [RIFAMPIN] yielded an MIC of 1.2 µg/mL (≈ 1.46 µM).

In the case of `c1ccc2c(c1)ccc1nc(CCC3CCCCC3)[nH]c12`, the MIC worked out at 1.5 µg/mL (≈ 5.39 µM). The result for `NNC(=O)c1ccncc1` [ISONIAZID] reads 0.5 µg/mL (≈ 3.65 µM). The value for `Cl.Cl.c1cc2nc(CCC3CCCCC3)[nH]c2cn1` was 25 µg/mL; that for `CC1(C)CNc2nnc(CCC3CCCCC3)n2C1` was 100 µg/mL (≈ 381 µM). The value for `Brc1cnc2[nH]c(CCC3CCCCC3)nc2c1` was 6.2 µg/mL (≈ 20.1 µM); that for `CSC(=NNC(=O)CCC1CCCCC1)SC` was 50 µg/mL (≈ 182 µM). Take `O=C(CCC1CCCCC1)NNC(=S)NC1CCCCC1`: the MIC turned out to be 100 µg/mL (≈ 321 µM). The result for `S=c1[nH]nc(CCC2CCCCC2)n1C1CCCCC1` reads 100 µg/mL (≈ 341 µM); that for `S=c1[nH]nc(CCC2CCCCC2)[nH]1`, 50 µg/mL (≈ 237 µM); that for `O=C(CCC1CCCCC1)NNC(=S)Nc1ccc(Cl)cc1`, 50 µg/mL (≈ 147 µM). Consider `S=c1[nH]nc(CCC2CCCCC2)n1-c1ccc(Cl)cc1`, for which the MIC came out at 100 µg/mL (≈ 311 µM). The value for `O=C(CCC1CCCCC1)NN=C1SCCS1` was 100 µg/mL (≈ 367 µM); that for `C=CCNC(=S)NNC(=O)CCC1CCCCC1` was 100 µg/mL (≈ 371 µM). The value for `O=[N+]([O-])c1cc(Cl)cc2[nH]c(CCC3CCCCC3)nc12` was 12.5 µg/mL (≈ 40.6 µM).

In turn, `c1ccc2nc3cc4[nH]c(CCC5CCCCC5)nc4cc3nc2c1` registered an MIC of 1.5 µg/mL (≈ 4.54 µM).

Compound `NC(=O)c1cnccn1` [PYRAZINAMIDE] registered an MIC of 25 µg/mL (≈ 203 µM). The value for `CSC(=S)NNC(=O)CCC1CCCCC1` was 50 µg/mL (≈ 192 µM); that for `C=CCn1c(CCC2CCCCC2)n[nH]c1=S` was 50 µg/mL (≈ 199 µM); that for `S=c1[nH]nc(CCC2CCCCC2)o1` was 25 µg/mL (≈ 118 µM). The value for `Cn1c(CCC2CCCCC2)n[nH]c1=S` was 100 µg/mL (≈ 444 µM).

Turning to `c1cnc2[nH]c(CCC3CCCCC3)nc2c1`, the MIC amounted to 50 µg/mL (≈ 218 µM).
